pIC50: −log10 of the molar value.
Tested on: Trypanosoma congolense
Assay: Trypanocidal activity against bloodstream form of Trypanosoma congolense IL3000 after 72 hrs by CellTiter-Glo reagent-based luminescence assay
Format: functional, organism-based
Details: IL3000, 72 h
How it was run: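 BSF parasites maintained daily in HMI-9 medium. Compounds serially diluted 5-fold in HMI-9 from 25 μg/mL to 1.6 ng/mL and incubated with trypanosomes for 72 h. Viability read by luminescence after CellTiter-Glo addition; IC50 calculated from the dilution series. Pentamidine as positive control.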

SMILES	pIC50
COc1cc(/C=C/C(=O)O)ccc1O [FERULATE]	< 4.60
COc1cc([C@@H]2Oc3c(OC)cc(/C=C/COC(=O)CC(C)C)cc3[C@H]2COC(=O)CC(C)C)ccc1O	4.87
COc1cc(C=O)ccc1O [VANILLIN]	< 4.60
COc1cc(C(=O)[C@@H](COC(=O)CC(C)C)c2cc(C=O)cc(OC)c2O)ccc1O	< 4.60
COc1cc(C(=O)[C@@H](COC(=O)CC(C)C)Oc2ccc(/C=C/COC(=O)CC(C)C)cc2OC)ccc1O	5.02
COc1cc([C@@H]2Oc3c(OC)cc(C=O)cc3[C@H]2COC(=O)CC(C)C)ccc1O	4.70
COc1cc([C@@H](OC)[C@H](O)COC(=O)CC(C)C)ccc1O	< 4.60
COc1cc([C@@H](O)[C@@H](COC(=O)CC(C)C)Oc2ccc(/C=C/COC(=O)CC(C)C)cc2OC)ccc1O	4.76
C=C(C=O)[C@H](COC(=O)CC(C)C)C(c1ccc(O)c(OC)c1)c1ccc(O)c(OC)c1	5.55
COc1cc(C(=O)[C@H](O)COC(=O)CC(C)C)ccc1O	< 4.60
COc1cc([C@@H]2Oc3c(OC)cc(/C=C/C=O)cc3[C@H]2COC(C)=O)ccc1O	5.12
COc1cc([C@@H]2Oc3c(OC)cc(C(=O)O)cc3[C@H]2COC(=O)CC(C)C)ccc1O	< 4.60
COc1cc(/C=C/COC(=O)CC(C)C)ccc1O	< 4.60
COc1cc([C@@H]2Oc3c(OC)cc(/C=C/C=O)cc3[C@H]2COC(=O)CC(C)C)ccc1O	5.62
COc1cc([C@@H]2Oc3c(OC)cc(/C=C/COC(C)=O)cc3[C@H]2COC(C)=O)ccc1O	4.79
COc1cc(/C=C/C=O)ccc1O [CONIFERYL ALDEHYDE]	< 4.60
COc1cc([C@@H](O)[C@H](O)COC(=O)CC(C)C)ccc1O	< 4.60
